Only some compounds are listed: those with a hit (about 3.1% of all), similar ones and a draw of the others.
HKDC1 inhibitor: inhibitors of human hexokinase HKDC1. AID 493160. 0.16% of 340,000 active. recombinant HKDC1, G6PDH/diaphorase resazurin coupled fluorescence. inhibition, % at 20 µM. Q2TB90;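 active = inhibition above about 35% when tested at 20 µM, limit read from the data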;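 also: plate controls were DMSO wells with enzyme for no effect and DMSO wells lacking enzyme for full effect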
Target sequence (Q2TB90 whole entry, looked up): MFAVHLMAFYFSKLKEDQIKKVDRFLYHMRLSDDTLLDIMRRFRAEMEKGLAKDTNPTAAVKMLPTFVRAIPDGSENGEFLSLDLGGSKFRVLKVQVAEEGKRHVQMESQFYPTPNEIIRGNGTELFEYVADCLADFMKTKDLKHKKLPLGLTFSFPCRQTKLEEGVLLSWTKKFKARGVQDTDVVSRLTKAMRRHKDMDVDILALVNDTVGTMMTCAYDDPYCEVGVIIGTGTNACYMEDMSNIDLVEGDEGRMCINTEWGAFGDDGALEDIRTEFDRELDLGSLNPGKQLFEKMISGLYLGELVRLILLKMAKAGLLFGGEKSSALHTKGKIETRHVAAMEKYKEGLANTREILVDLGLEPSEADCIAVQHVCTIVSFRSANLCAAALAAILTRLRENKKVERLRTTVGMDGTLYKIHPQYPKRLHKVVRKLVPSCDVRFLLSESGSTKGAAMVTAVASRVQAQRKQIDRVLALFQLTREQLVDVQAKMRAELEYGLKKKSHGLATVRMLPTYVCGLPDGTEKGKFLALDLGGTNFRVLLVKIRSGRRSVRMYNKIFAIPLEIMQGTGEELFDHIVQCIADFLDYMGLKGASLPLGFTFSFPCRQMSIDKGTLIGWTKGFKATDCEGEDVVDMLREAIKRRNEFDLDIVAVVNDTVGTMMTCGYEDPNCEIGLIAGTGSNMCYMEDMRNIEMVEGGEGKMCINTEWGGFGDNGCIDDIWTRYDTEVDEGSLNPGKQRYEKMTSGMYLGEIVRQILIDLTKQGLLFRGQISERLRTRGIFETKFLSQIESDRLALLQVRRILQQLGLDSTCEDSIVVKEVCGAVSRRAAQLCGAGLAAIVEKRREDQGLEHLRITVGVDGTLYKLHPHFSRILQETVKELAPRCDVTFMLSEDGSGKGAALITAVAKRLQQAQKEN
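System: Recombinant HKDC1 hexokinase | Amount: HKDC1 at 5 µg/mL | Reagent: Glucose with 1 mM ATP | Doses: Single 20 µM dose | Incubation: Reaction time 90 min, room temperature, protected from light | Signal: Coupled resazurin fluorescence, excitation 525 nm, emission 613 nm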
Hsp70 activator: Hsp70 transcriptional activation, primary screen; activation, % at 10 µM; HeLa Hsp70 promoter luciferase reporter, luminescence; scaled: vehicle 0, proteasome-inhibitor control 100%; 0.04% of 200,000 active;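 active = activation above the mean across all tested compounds plus 3 SD, cutoff set per campaign, cut at about 5.5% in these data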;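 also: 100% = MG132 at 30 µM as the positive control and 0% = DMSO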
TbHK1 inh: T. brucei hexokinase 1 inhibition. recombinant TbHK1, G6PDH-coupled NADH A340. inhibition, % at 10 µM. 0.11% of 220,000 active. AID 1430;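 active = inhibition of 50% or more in the single-dose primary screen; inactive = inhibition below 50%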
HSF1 inhib: HSF1 inhibition. NIH3T3-HGL HSE-luciferase, MG132-induced, luminescence 8 h; hits give low values. activity change, negative = inhibition, % at 7.5 µM (by protocol). 0.77% of 300,000 active;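 active = more than half of replicate wells show activity change below -50%, luminescence cut by over half; inconclusive = some wells, but at most half, below -50%; inactive = no replicate well below -50%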;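 also: luciferase reports HSF-1 transcriptional activity via heat shock element; 0% = median of DMSO wells and -100% = zero luminescence signal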
HSP90 inh: HSP90 refolding inhibition in rabbit reticulocyte lysate | 0.91% of 290,000 active | AID 1789 | inhibition, % at 5.6 µM | luciferase refolding luminescence, 3 h;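 active = inhibition above the screen-wide mean plus 3 SD, computed separately per campaign, cut at about 16% in these data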;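 also: 0% = DMSO wells and 100% = 60 µM geldanamycin wells; inhibitors lower the luminescence because luciferase stays unfolded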
HSF-1 act: increases HSF-1 driven luciferase reporter signal | AID 504408 | activation, % at 9 µM | 1.7% of 300,000 active | NIH3T3-HGL HSF-1 luciferase reporter, MG132, 8 h; 100% = twice DMSO control signal;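 active = mean replicate activation of at least 50% with a set share of replicates each reaching 50%; inconclusive = only one of those two conditions met; inactive = mean below 50% and too few replicates reaching it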;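 also: 0% = median of the neutral control wells and 100% = twice that signal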
HSP90 confirm: confirmation of HSP90 inhibitors; shares compounds with HSP90 inh; rabbit reticulocyte lysate, luciferase refolding luminescence, 3 h; inhibition, % at 5.9 µM; 64% of 2,300 active; AID 1846; in the data active = inhibition above about 18%;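 also: 0% = vehicle wells and 100% = reference inhibitor wells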
FLuc counter: counter-screen for HSP90 inhibitors: inhibitors of firefly luciferase; shares compounds with HSP90 inh; purified native firefly luciferase, luminescence; inhibition, % at 5.9 µM; 48% of 2,300 active;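 active = inhibition above the mean inhibition of all tested sample wells plus 3 SD, cut at about 10% in these data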;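 also: 0% = DMSO with luciferase and 100% = wells lacking luciferase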
* hit, by the source's call; u = inconclusive; x = not tested or not shown; ! = not confirmed by another sample.

SMILES | HKDC1 inhibitor | Hsp70 activator | TbHK1 inh | HSF1 inhib | HSP90 inh | HSF-1 act | HSP90 confirm | FLuc counter
O=C(O)c1cccc(NC(=S)NC(NC(=O)c2cccc([N+](=O)[O-])c2)C(Cl)(Cl)Cl)c1 (configuration not stated) | 6.2 | x | 3.6 | -12.8 | 29.3* | -23.1 | 74.6* | 2.9
COc1ccc(OC)c(CNC(=O)c2nn(C)c3c2CS(=O)(=O)c2ccccc2-3)c1 | -5.3 | x | x | -0.2 | -3.2 | -6.0 | x | x
COc1ccc(OC)c(NC(=O)CS(=O)(=O)c2ccccc2)c1 | -7.4 | -0.1 | 2.6 | 2.8 | 2.6 | -7.3 | x | x
CC1(C)CC(=O)C/C(=N/Nc2nc3ccccc3s2)C1 | -6.2 | 0.0 | -8.1 | -37.2 | 22.3* | -46.8 | 5.4 | -6.4
Nc1cc(C(=O)OCC(=O)N2CCC(Cc3ccccc3)CC2)ccc1Cl | -1.1 | x | x | x | x | x | x | x
CCOC(=O)c1c(C)oc2c1c(C=NCC1CCCO1)c(O)c1ccccc12 (configuration not stated) | 15.4 | 0.2 | 11.9 | 14.0 | 18.7* | 45.2 | 1.7 | -11.1
CC1(C)CN=C(N(Cc2ccccc2)C(=O)Nc2ccccc2)S1 | 18.2 | -0.2 | -1.4 | -6.2 | 19.0* | -2.1 | 29.4* | 18.7*
Clc1ccc(OCc2cn3cccnc3n2)c2ncccc12 | -0.2 | -0.1 | -6.3 | 10.5 | 1.0 | 28.6 | x | x
CC(Nc1cc(C)cc(C)c1)=[N+](C)CCNS(=O)(=O)c1ccc(Cl)cc1 | 2.7 | x | x | -5.4 | -2.4 | -8.3 | x | x
O=C(NCCc1cccc(Cl)c1)c1ccc(OC2CCN(Cc3ccccn3)CC2)cc1 | -0.4 | x | x | 1.3 | 21.8* | 4.4 | 18.6* | -6.5
COc1cccc(OCC(=O)Nc2c3c(nn2-c2ccc(F)cc2)CS(=O)(=O)C3)c1 | 4.1 | x | x | 1.0 | 0.3 | -8.2 | x | x
O=C(NC1CCCCC1)c1noc2c1CCCCC2 | -2.3 | 0.2 | -4.7 | -24.5 | 19.1* | -21.0 | 31.1* | 14.1*
Nc1cccc2c1C(=O)N(C(=O)/C=C/c1ccc(F)cc1)C2=O | 34.3 | 0.2 | -6.3 | 44.4 | 28.4* | 60.7* | 11.9 | -12.9
Cc1cc(/C(N)=N/OC(=O)c2ccccc2Cl)no1 | -2.8 | x | -7.0 | x | 24.8* | x | 19.2* | 48.8*
CCC1CCCCN1CCCNC(=O)c1cc2c(=O)oc3ccc(C)cc3c2s1 (configuration not stated) | 9.3 | x | x | 6.2 | 8.0 | -12.8 | x | x
O=C(Cn1cnc2ccccc21)c1ccccc1 | -5.2 | x | x | -0.6 | -1.1 | -8.2 | x | x
O=C(CN(C(=O)c1csnn1)c1ccccc1C(F)(F)F)NC1CCCCC1 | -5.1 | x | x | -0.1 | -5.1 | -18.3 | x | x
CCN1CCN(Cc2ccc(NC(=O)Nc3ccccc3)cc2)CC1 | 10.5 | -0.1 | -0.1 | -42.1 | 20.1* | -48.8 | 28.6* | 8.8
O=C(COC(=O)Cc1ccc(S(=O)(=O)N2CCOCC2)s1)Nc1ccc(OC(F)F)cc1 | 4.5 | x | x | x | x | x | x | x
CC(=O)O[C@]1(C(C)=O)CCC2C3C=C(C)C4=CC(=O)CC[C@]4(C)C3CC[C@@]21C (some centres not stated) | 1.4 | x | x | 0.7 | -1.3 | -5.6 | x | x
CC1CCC/C(=N/Nc2nc3ccccc3s2)C1 (configuration not stated) | -7.7 | 0.2 | -0.7 | -21.9 | 46.8* | -28.8 | 25.0* | 12.4*
CC(=O)Nc1nnc(S(=O)(=O)N2CCN(c3ccc(Cl)cc3[N+](=O)[O-])CC2)s1 | -1.1 | x | x | -4.1 | -1.0 | -9.4 | x | x
CC1CCN(c2ccc(-c3cccs3)nn2)CC1 | -4.7 | x | x | -67.1* | 80.9* | -72.1 | 90.1* | 84.4*
O=C(COc1ccc([N+](=O)[O-])cc1)Nc1cc(C(=O)O)cc(C(=O)O)c1 | -3.3 | 0.0 | -4.8 | -4.8 | 1.3 | -16.3 | x | x
Cc1ccc2oc(/N=C(\N)NC(=O)C(C)(C)C)nc2c1 | -0.1 | x | -6.5 | -90.9* | 81.1* | -92.6 | 84.5* | 82.9*
SMILES | HKDC1 inhibitor | Hsp70 activator | TbHK1 inh | HSF1 inhib | HSP90 inh | HSF-1 act | HSP90 confirm | FLuc counter
N#CCC(=O)Nc1ccc(C(=O)OCC(=O)N2CCN(C(=O)c3ccco3)CC2)cc1 | -1.1 | x | x | x | x | x | x | x
COC(=O)c1ccc(NC(=O)c2sc3nc(-c4ccccc4)cn3c2C)cc1 | 1.1 | -0.4 | -10.4 | -7.5 | 20.7* | -20.3 | 17.7* | -21.0
CC1=C(/C=C/C(C)=C/C=C/C(C)=C\C(=O)O)C(C)(C)CCC1 | -0.3 | x | x | 2.5 | x | -18.8 | x | x
O=C(c1ccccc1)N1N=C(c2ccccc2)CC1c1ccccc1[N+](=O)[O-] (configuration not stated) | 2.1 | -0.3 | -6.2 | 14.5 | 3.5 | 17.8 | x | x
CCOC(=O)c1csc(NC(=O)c2cc3ccccc3o2)n1 | -2.9 | x | -4.5 | 12.1 | 57.6* | 39.0 | 88.2* | -29.2
Oc1ccccc1Nc1nc(NCc2ccco2)c2ccccc2n1 | -0.2 | x | 4.7 | 13.1 | 28.2* | -6.5 | 4.8 | -0.7
CC(=O)c1sc(NC(=O)c2ccc(Cl)cc2)nc1C | -4.8 | x | -16.1 | 0.2 | 42.1* | 14.3 | 24.7* | -16.1
CC1(C(=O)Nc2ccc3c(c2)OCO3)CC1(Cl)Cl (configuration not stated) | -3.8 | x | x | 4.6 | -2.8 | 8.3 | x | x
Cc1cc(C(=O)CSc2ncccn2)c(C)n1Cc1ccco1 | -7.2 | -0.1 | -5.5 | 38.5 | 17.4* | 45.1 | 46.4* | 37.3*
C/C(=N\Nc1ccc(Cl)c(C(=O)O)c1)c1ccc(Br)s1 | 0.0 | x | x | 7.6 | 21.8* | -3.1 | 1.2 | -10.4
Cc1cc(=O)[nH]c(N/N=C/c2sccc2C)n1 | 13.8 | -0.3 | -26.6 | -28.3 | 2.8 | -27.7 | x | x
OC(CCN1CC2CCC(CC2)C1)(Cc1ccccc1)c1ccco1 (configuration not stated) | -8.0 | x | x | x | x | x | x | x
O=C(NC(=O)c1ccccc1)Nc1ccccc1 | 1.2 | x | x | 27.3 | 63.5* | 46.1 | 59.5* | 47.2*
C/C(=N\Nc1ccc(C(=O)O)cc1)c1ccc(S(=O)(=O)NCc2ccco2)cc1 | 0.9 | x | -19.4 | -17.5 | 48.1* | -24.8 | 20.4* | 8.7
O=S(=O)(Nc1ccc2c(c1)OCCO2)c1cccc2nsnc12 | -0.7 | -0.4 | -6.8 | -59.4* | 20.0* | -67.0 | 30.9* | 49.6*
Cc1ccc(-c2nc(-c3ccncc3)no2)c(Cl)c1 | -4.8 | x | x | 19.0 | 27.9* | 40.2 | 48.1* | 46.6*
Cc1cccc(-c2cc3nc4c(c(N5CCOCC5)n3n2)CCCC4)c1 | 9.2 | -0.1 | -12.1 | x | 40.1* | x | 59.0* | 58.2*
S=C(NCCSCc1c(Cl)cccc1Cl)Nc1ccccc1 | 4.9 | -0.3 | 11.4 | x | 3.0 | x | x | x
CCN(CC)c1ccc(SS(=O)(=O)O)cc1 | -6.9 | -0.1 | 9.2 | -8.4 | 24.8*! | 16.6 | 69.2* | -9.4
COc1ccc(/C=N/NC(=O)C(N)=O)c(OC)c1OC | -9.4 | -0.5 | -34.2 | 0.1 | 0.7 | 7.2 | x | x
Cc1ccc(/C=N/n2c(-c3ccccc3)n[nH]c2=S)cc1 | -2.5 | x | x | -6.0 | 4.1 | -22.8 | x | x
CCC/C=N/Nc1nc2ccccc2s1 | -6.5 | 0.5 | 3.0 | 14.5 | 19.8* | u | 10.9 | 1.6

Screening results deposited in PubChem by several laboratories.
